In the library only some 6.1% were active in any assay of this set; here they are far more common.
RAM inhibit – inhibitors of the yeast RAM network, primary screen, dse1pr::URA3 reporter, 5-FOA selection; S. cerevisiae dse1pr::URA3 reporter, 5-FOA growth OD615, 2 d; analog-sensitive cbk1-as2 kinase mutant strain; inhibition, % at 50 µM; 1.8% of 190,000 active; AID 868, 2007;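 active = inhibition above a set limit, 3 SD over mean compound inhibition, cut at about 8.4% in these data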;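 note: 0% = DMSO-only wells with no growth and 100% = 10 µM 1-NA-PP1 full growth; inhibition rescues growth on 5-FOA so higher OD means more RAM inhibition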
hDAT+cocaine – changed hDAT dopamine uptake under cocaine IC80, either direction, primary screen, cocaine antagonist project, cell-based, LLC-PK1 hDAT, [14C]-dopamine uptake, MLSMR; Sodium-dependent dopamine transporter (Homo sapiens), Q01959; LLC-PK1 hDAT cells, [14C]-dopamine uptake with cocaine IC80; actives deviate in either direction; B-score at 10 µM; 1.3% of 110,000 active; AID 449768, 2010;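 active = Z score or B-score, a plate-position-corrected score, falls beyond the plate's 99.7% confidence bounds, in either direction; inactive = both scores lie inside the 99.7% bounds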;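 note: scored against the spread of the other compound wells on the same plate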
Target sequence (Q01959 whole entry, looked up): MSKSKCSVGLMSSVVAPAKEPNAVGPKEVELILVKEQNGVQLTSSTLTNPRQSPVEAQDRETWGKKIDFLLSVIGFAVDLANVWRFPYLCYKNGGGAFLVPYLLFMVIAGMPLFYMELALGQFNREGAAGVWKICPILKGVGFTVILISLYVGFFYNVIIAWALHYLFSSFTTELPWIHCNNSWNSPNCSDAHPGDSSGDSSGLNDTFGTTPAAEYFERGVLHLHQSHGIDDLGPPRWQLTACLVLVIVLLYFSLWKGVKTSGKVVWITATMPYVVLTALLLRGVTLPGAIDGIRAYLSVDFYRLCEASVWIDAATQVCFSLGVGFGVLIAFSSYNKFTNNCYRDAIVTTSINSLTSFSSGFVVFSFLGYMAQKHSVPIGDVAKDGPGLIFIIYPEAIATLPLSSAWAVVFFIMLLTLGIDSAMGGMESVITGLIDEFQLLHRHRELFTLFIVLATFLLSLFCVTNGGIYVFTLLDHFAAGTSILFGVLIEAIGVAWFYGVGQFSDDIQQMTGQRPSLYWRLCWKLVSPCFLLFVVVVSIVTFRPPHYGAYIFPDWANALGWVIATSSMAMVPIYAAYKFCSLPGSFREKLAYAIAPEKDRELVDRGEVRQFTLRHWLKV
Yeast lifespan up – compounds extending yeast replicative lifespan, primary screen, S. cerevisiae, OD615; S. cerevisiae growth with nicotinamide; deaD strain in restrictive glucose medium; inhibition of the nicotinamide effect, % at 10 µM; 0.68% of 130,000 active;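 active = inhibition above a set limit, placed 3 SD over the median of all compounds, cut at about 26% in these data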;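 note: 0% = nicotinamide-treated wells and 100% = cells grown without nicotinamide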
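Assay system: engineered S. cerevisiae DeaD replicative-lifespan strain, galactose-grown log-phase cells; Buffer or medium: CSMM-D glucose medium, restrictive; Probe or stimulus: nicotinamide 1.5 mM; Compound: single dose 10 µM compound, 0.25% DMSO; Schedule: 4 h preincubation then 48 h treatment at 30 °C; Technique: OD615 measurement.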
WT yeast gro inh – growth inhibition of WT strain, primary screen, mitochondrial fusion inhibitor project, WT and mutant strains, chemical genetic; mitochondrial fusion phenotypic screen; inhibition, % at 10 µM; 2.1% of 190,000 active; AID 1362, 2008; in the data active = inhibition above about 58%; tested in S. cerevisiae
Measles CPE – compounds protecting cells from measles virus cytopathic effect, primary screen, measles RdRp inhibitor project, single point, MLSMR library, absorbance; Measles virus-infected cells, CPE protection; 1.5% of 140,000 active; protection (pct of control), % at 4 µM; AID 841, 2007; in the data active = protection mostly above about 24%, no sharp cut-off; inactive = mostly below about 26%
BB579 growth dn – growth inhibitors of yeast BB579 in restrictive medium, primary screen, yeast lifespan-shortening project, S. cerevisiae | OD615, 48 h | inhibition, % at 10 µM | 0.51% of 140,000 active | AID 804, 2007;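 active = inhibition above a set limit, 3 SD over the mean compound inhibition, cut at about 44% in these data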
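Test system: Saccharomyces cerevisiae DeaD strain BB579, replicative lifespan model yeast | Buffer or medium: Restrictive CSMM-D medium | Doses: One dose, 10 µM compound with 0.25% DMSO | Incubation: 48 h exposure, 30 °C | Detection: Culture absorbance at 615 nm | Control set: Amphotericin B at 10 µg/mL as positive control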
* hit, by the source's call; x = no result shown.

SMILES	RAM inhibit	hDAT+cocaine	Yeast lifespan up	WT yeast gro inh	Measles CPE	BB579 growth dn
CCCCCc1cc(=O)oc2c(C(CCN3CCCCC3)c3cc(OC)c(OC)c(OC)c3)c(OC)cc(OC)c12 (stereo not given)	x	-1.4	x	x	x	x
O=c1cc(C(F)(F)F)[nH]c2c(C(F)(F)F)cccc12	-2	-1.2	-1	78*	2	90*
Cc1cc(C)c(C#N)c(SCC(=O)CC(=O)OC(C)C)n1	2	0.41	-7	-16	23	-19
Cc1c(Cl)c([N+](=O)[O-])nn1CCCC(=O)NC1CCCCC1	0	x	x	-7	x	x
O=C(NC(NC(=S)Nc1c(Cl)cccc1Cl)C(Cl)(Cl)Cl)OCc1ccccc1 (stereo not given)	3	x	2	38	19	-15
Cc1cc(C)n(-c2nc3nonc3nc2Nc2cccc(C)c2C)n1	4	-0.54	-5	-12	31*	-16
CC(C)(C)N(Cc1ccccc1)C(=O)c1ccc(Cl)cc1[N+](=O)[O-]	2	x	x	4	x	x
Cc1ccc(NC(=O)CCC(=O)OCC(F)(F)C(F)F)cc1	2	-0.26	-7	-1	3	-51
CSc1ccccc1NC(=S)NC1CCCCC1	0	x	x	0	x	x
CCN(CC)S(=O)(=O)c1ccc(C2=NOC3(C2)N(C)c2ccccc2C3(C)C)cc1 (stereo not given)	6	x	3	16	38*	-33
CCn1c(COc2cccc(C)c2C)nnc1SCC(=O)N1CCN(c2ccc(OC)cc2)CC1	8.8*	0.56	-2	5	2	-71
C=CCSC(=C(C#N)C#N)c1cc2c([nH]1)CCCC2	11*	-0.051	-8	35	1	61*
Cc1ccc(S(=O)(=O)N2CCC(C(=O)NCCCOC(C)C)CC2)cc1	1	-0.37	-16	14	20	-34
Cc1cccc(CSc2ncnc3nc[nH]c23)c1	0	0.64	7	11	8	-30
Cc1cccc(-c2nc(CS(=O)CC(=O)NC3CCCC3)c(C)o2)c1 (stereo not given)	2	0.91	-10	-4	9	-25
c1ccc(-c2nnn(C34CC5CC(CC(C5)C3)C4)n2)cc1	0	1.4	-7	81*	10	-10
Cc1ccc(NCc2nc3ccccc3n2C)cc1	0	-1.3	-7	11	16	-57
COc1ccc(C(=O)Nc2ccc3oc(-c4cccc(Cl)c4)cc(=O)c3c2O)cc1	x	-0.66	x	x	x	x
O=C(Nc1cccc(C(F)(F)F)c1)c1cc(-c2cccs2)on1	6	-1.2	-17	-1	67*	-32
Cc1ccc(C(c2nnnn2C2CCCCC2)N(C)C2CCCCC2)cc1 (stereo not given)	1	-0.0023	-2	81*	5	-41
N=c1ncn(Cc2ccccc2)c2nc(SCCOc3ccccc3)[nH]c12	6	x	4	3	17	-8
CCCN1CCCc2cc(CN(CCCN3CCOCC3)C(=O)Nc3ccc(OCC)cc3)ccc21	0	2.7*	-2	6	10	4
CCOC(=O)c1c(C)n(C)c2ccc(OC)c(NC(=O)CN3CCN(C(=O)c4ccco4)CC3)c12	0	-0.23	-1	-6	26*	-57
Cc1ccc(C(=O)NCCN2C3=NC[C@H](Cc4ccc(O)cc4)N3C[C@H]2Cc2ccc(O)cc2)cc1Br	x	0.43	x	x	x	x
CCN(CC)CCNC(=O)c1c(O)c2cccc3c2n(c1=O)CCC3	0	0.18	26	-7	9	-34
CCOC(=O)N1CCN(C(=O)C2CCN(Cc3nc(-c4ccccc4C)oc3C)CC2)CC1	0	x	-8	14	53*	-46

Compound activity deposited in PubChem BioAssay by several laboratories.
